The labels stand for the following.
T1: NS3 genotype-4 (Hepatitis C virus genotype 4a, UniProt O39929)
T1 sequence (O39929 1027-1657 limits assumed): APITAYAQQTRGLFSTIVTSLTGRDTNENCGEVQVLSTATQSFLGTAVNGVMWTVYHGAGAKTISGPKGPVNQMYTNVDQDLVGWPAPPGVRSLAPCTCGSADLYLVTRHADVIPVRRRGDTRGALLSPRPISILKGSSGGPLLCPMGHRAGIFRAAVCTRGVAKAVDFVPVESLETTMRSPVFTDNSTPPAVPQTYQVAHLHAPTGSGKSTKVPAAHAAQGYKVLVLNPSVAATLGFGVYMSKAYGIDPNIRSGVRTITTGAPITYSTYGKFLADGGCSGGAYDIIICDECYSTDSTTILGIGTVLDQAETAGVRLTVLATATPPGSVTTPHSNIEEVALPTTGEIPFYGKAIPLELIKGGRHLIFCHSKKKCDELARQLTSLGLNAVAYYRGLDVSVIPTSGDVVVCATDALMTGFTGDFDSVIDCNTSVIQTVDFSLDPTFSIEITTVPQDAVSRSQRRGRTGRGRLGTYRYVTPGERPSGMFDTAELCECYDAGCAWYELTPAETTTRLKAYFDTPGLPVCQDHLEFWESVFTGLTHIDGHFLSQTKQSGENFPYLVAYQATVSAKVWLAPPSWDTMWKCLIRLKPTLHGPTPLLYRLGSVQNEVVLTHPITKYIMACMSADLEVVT

T2: fluorescein isothiocyanate-labeled NS4A(21'-34') core peptide (hepatitis C virus, also: FITC label, position not given here)
T2 peptide: KKGSVVIVGRIVLSGKK

B1: native NS4A(21'-34') core peptide (KK-GSVVIVGRIVLSG-KK) (peptide)
peptide: KKGSVVIVGRIVLSGKK
B2: NS3 domain of HCV genotype-4 (domain or fragment)
chain: APITAYAQQTRGLFSTIVTSLTGRDTNENCGEVQVLSTATQSFLGTAVNGVMWTVYHGAGAKTISGPKGPVNQMYTNVDQDLVGWPAPPGVRSLAPCTCGSADLYLVTRHADVIPVRRRGDTRGALLSPRPISILKGSSGGPLLCPMGHRAGIFRAAVCTRGVAKAVDFVPVESLETTMRSP

The target of one series is T1, NS3 genotype-4. Description: Fluorescence anisotropy, dissociation constant of FITC-NS4A with NS3. It is filed as binding, HCV genotype-4. A digest of the protocol:
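His-tagged HCV-4 NS3 domain (expressed in E. coli Rosetta (DE3) pLysS, Ni-NTA purified) serially diluted in 20 mM HEPES, 10 mM DTT, 200 mM NaCl, pH 7.6, with 0.1 µM FITC-labelled NS4A 21'-34' core peptide. Shaken at room temperature for 15, 45, 90 and 120 min. Fluorescence anisotropy read at 480/520 nm. Kd fitted with a single-binding-site model at 90 min.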

The test system of series [1] is NS3 domain of HCV genotype-4. Kind of series: Differential static light scattering. It is filed as binding.
Series [2] deals with B2. Description: differential static light scattering.
In series [3] the target is B2. Kind of series: differential static light scattering.
For series [4], the target named is B2. Kind of series: differential static light scattering.
Series [5] deals with B2. Kind of series: differential static light scattering.
For series [6], the target named is B2. Kind of series: differential static light scattering.
Series [7] has as its target B2. Kind of series: differential static light scattering.
For series [8], the target named is B2. Description: differential static light scattering.
In series [9] the target is T2, fluorescein isothiocyanate-labeled …. Description: fluorescence polarisation. (In general: Fluorescence polarisation rises when a labelled molecule tumbles more slowly, as on binding a larger partner.)

Like-named read-outs stand apart in the source and are kept apart here. Ends that are not written are not given here. Peptide text beside a SMILES is read from it.

As for `CC[C@H](C)[C@H](NC(=O)[C@H](CCCNC(=N)N)NC(=O)CNC(=O)[C@@H](NC(=O)[C@@H](NC(=O)[C@@H](NC(=O)[C@@H](NC(=O)[C@H](CO)NC(=O)CNC(=O)[C@H](CCCCN)NC(=O)[C@@H](N)CCCCN)C(C)C)C(C)C)[C@@H](C)CC)C(C)C)C(=O)N[C@H](C(=O)N[C@@H](CC(C)C)C(=O)N[C@@H](CO)C(=O)NCC(=O)N[C@@H](CCCCN)C(=O)N[C@@H](CCCCN)C(=O)O)C(C)C` [NS4A] (H-KKGSVVIVGRIVLSGKK-OH), binding at NS3 genotype-4 was put at a Kd of 0.169 ± 0.0037 µM.
As to GSxG23VIVGRIVLSG [Pep-15], in series [1] (2:1 ratio, room temperature, 2 h), the “Tagg shift higher than that of the native NS4A” value was found to be 1.07 °C. The “binding affinity by DSLS compared with the native peptide” value in [1] (all conditions (Fig. S6)) was “higher binding affinity than the native peptide”.
As for B1, the ΔTagg in [2] came out at 1.62 °C; in series [3] it was 2.09 °C; in series [4] it was 0.998 °C; in series [5], 1.71 °C; in series [6], 1.97 °C; in [7] it was 3.16 °C. This molecule registered a ΔTagg in [8] of 2.83 °C.
In series [9], B2 showed a Kd of 0.169 ± 0.0037 µM.

One may read the Kd as the concentration at which binding is half-saturated.

For the origin of these results see PMC7195562 (Journal of Advanced Research, 2020).
